Test results published in ChEMBL document CHEMBL4373727, “Thienopyrimidinone Derivatives That Inhibit Bacterial tRNA (Guanine37-N1)-Methyltransferase (TrmD) by Restructuring the Active Site with a Tyrosine-Flipping Mechanism” (J Med Chem, 2019).
In brackets after ≈: the same amount, converted by molar mass. Activity calls are given as the source filed them. Unless noted, no cut-off for these calls is given here.

Assays:
[1] = target: T1, tRNA (guanine-N(1)-)-methyltransferase (Mycobacterium tuberculosis (strain ATCC 25618 / H37Rv)) (UniProt P9WFY7); test: Binding affinity to full length Mycobacterium tuberculosis tRNA (guanine(37)-N1)-methyltransferase expressed in Escherichia coli BL21 (DE3) assessed as thermal stabilization of protein by measuring change in melting temperature at 0.1 mM by SYPRO orange based thermal shift assay
T1 sequence (whole entry): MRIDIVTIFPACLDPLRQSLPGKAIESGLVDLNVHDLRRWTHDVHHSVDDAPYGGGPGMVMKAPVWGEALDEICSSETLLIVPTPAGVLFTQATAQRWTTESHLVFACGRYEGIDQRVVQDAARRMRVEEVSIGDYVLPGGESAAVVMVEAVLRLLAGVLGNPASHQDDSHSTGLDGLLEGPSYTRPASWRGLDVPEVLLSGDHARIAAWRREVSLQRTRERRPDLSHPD
Method in brief: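 Thermal shift: 4 μM TrmD with 5× SYPRO Orange and ligand in 50 mM Tris-HCl pH 8, 150 mM NaCl, 1 mM MgCl2, 1 mM DTT, 0.05% Tween-20. Buffer-only control. Heated from 25 to 95 °C in a real-time PCR instrument, and Tm taken as the unfolding midpoint. Ligand levels: SAH 2 mM, inhibitors 0.1 mM.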

[2] = Selectivity ratio of Kd for full length Staphylococcus aureus tRNA (guanine(37)-N1)-methyltransferase expressed in Escherichia coli BL21 (DE3) to Kd for Pseudomonas aeruginosa tRNA (guanine(37)-N1)-methyltransferase (Leu5 to Asp25 residues) expressed in Escherichia coli BL21 (DE3) Rosetta T1R cells
[3] = system: Mycobacterium tuberculosis; test: Antibacterial activity against Mycobacterium tuberculosis ATCC 27294 incubated for 7 days by broth dilution method; format: functional; details: ATCC 27294, 168 h
Method in brief: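 M. tuberculosis ATCC 27294 in complete 7H9 with 0.05% Tween 80, 0.5% glycerol and 10% ADC. Mid-log cells adjusted to OD600 0.1 and added 1:1 to 2-fold serial compound dilutions (highest 100 μM). Incubated 7 d at 37 °C with shaking at 80 rpm, then OD600 read. Isoniazid positive control. MIC50/MIC90 versus drug-free controls. Biological duplicates.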

Acinetobacter baumannii = test: Antibacterial activity against Acinetobacter baumannii ATCC 17961 incubated for 24 hrs by serial broth microdilution method; format: functional; details: ATCC 17961, 24 h
Method in brief: (§1)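 Log-phase cultures from four colonies grown overnight at 37 °C, inoculated at ~5×10^5 cells/mL in cation-adjusted Mueller–Hinton broth with serially diluted compound. Grown 24 h at 37 °C, then OD600 read. MIC50/MIC90 are the concentrations giving 50%/90% growth inhibition relative to drug-free controls. Two independent experiments in duplicate.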

Klebsiella pneumoniae [4] = test: Antibacterial activity against Klebsiella pneumoniae ATCC 13883 incubated for 24 hrs by serial broth microdilution method; format: functional, organism-based; method in brief: as §1
[5] = system: Mycobacterium tuberculosis; test: Bactericidal activity against Mycobacterium tuberculosis H37Rv assessed as reduction in CFU at 1 to 4 times MIC90 incubated for 7 days; format: functional; details: 168 h, read-out: MBC99.9
Method in brief: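 Then plated on complete 7H10 agar for CFU. Inoculum plated at time zero. MBC99.9 is a 1000-fold CFU reduction versus the time-zero inoculum.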

Enterococcus faecalis = test: Antibacterial activity against Enterococcus faecalis ATCC 51299 incubated for 24 hrs by serial broth microdilution method; format: functional, organism-based
Method in brief: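 Broth microdilution in brain heart infusion broth, ~5×10^5 cells/mL log-phase inoculum, serial compound dilutions, 24 h at 37 °C, OD600 read-out. MIC50/MIC90 are the concentrations giving 50%/90% growth inhibition relative to drug-free controls. Two independent experiments in duplicate.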

Staphylococcus aureus [6] = test: Bactericidal activity against methicillin-resistant Staphylococcus aureus ATCC 43300 assessed as reduction in CFU at 1 to 4 times MIC90 incubated for 24 hrs; format: functional; details: ATCC 43300, 24 h, read-out: MBC99.9
Pseudomonas aeruginosa = test: Antibacterial activity against Pseudomonas aeruginosa PA14 incubated for 24 hrs by serial broth microdilution method; format: functional, organism-based; method in brief: as §1
Klebsiella pneumoniae [7] = test: Bactericidal activity against Klebsiella pneumoniae ATCC 13883 assessed as reduction in CFU at 1 to 4 times MIC90 incubated for 24 hrs; format: functional, organism-based
Staphylococcus aureus [8] = test: Antibacterial activity against methicillin-resistant Staphylococcus aureus ATCC 43300 incubated for 24 hrs by serial broth microdilution method; format: functional; details: ATCC 43300, 24 h
Method in brief: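 Growth read by OD600. MRSA in cation-adjusted Mueller–Hinton broth, M. smegmatis in complete 7H9. MIC50 and MIC90 are 50% and 90% growth inhibition versus drug-free controls. Two independent experiments, each in duplicate.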

Erythrocyte = test: Hemolytic activity in human RBC at 100 uM measured after 1 hr; format: ADME, cell-based
Method in brief: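 Fresh human RBCs were PBS-washed and resuspended to OD600 24, then mixed 1:1 by volume with compound serially diluted in PBS. Incubated 1 h at 37 °C without shaking and centrifuged at 1000g for 15 min. Triton X-100 served as positive control. Run in triplicate.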

[9] = target: T2, tRNA (guanine-N(1)-)-methyltransferase (Pseudomonas aeruginosa (strain ATCC 15692 / DSM 22644 / CIP 104116 / JCM14847 / LMG 12228 / 1C / PRS 101 / PAO1)) (UniProt Q9HXQ1); test: Inhibition of Pseudomonas aeruginosa tRNA (guanine(37)-N1)-methyltransferase (Leu5 to Asp25 residues) expressed in Escherichia coli BL21 (DE3) Rosetta T1R cells assessed as reduction in S-adenosyl-L-homocysteine production preincubated for 30 mins followed by 1.5 to 15 uM of tRNALeu(CAG) substrate and SAM addition and measured after 60 mins by MTase-Glo assay
T2 sequence (whole entry): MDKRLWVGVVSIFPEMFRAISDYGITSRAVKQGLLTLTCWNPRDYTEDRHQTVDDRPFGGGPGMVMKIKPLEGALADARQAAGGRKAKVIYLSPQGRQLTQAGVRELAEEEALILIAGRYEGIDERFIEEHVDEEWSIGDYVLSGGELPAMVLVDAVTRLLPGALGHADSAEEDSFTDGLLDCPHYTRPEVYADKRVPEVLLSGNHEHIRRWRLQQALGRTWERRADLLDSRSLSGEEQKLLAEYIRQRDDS

[10] = system: Mycolicibacterium smegmatis; test: Bactericidal activity against Mycolicibacterium smegmatis MC2 155 assessed as reduction in CFU at 1 to 4 times MIC90 incubated for 24 hrs; format: functional; details: MC2 155, 24 h, read-out: MBC99.9
Escherichia coli = test: Bactericidal activity against Escherichia coli BW25113 assessed as reduction in CFU at 1 to 4 times MIC90 incubated for 24 hrs; format: functional, organism-based

Question: With `NC1CCN(Cc2ccc(CNC(=O)c3csc4nc[nH]c(=O)c34)cc2)CC1` as the compound, how does the ΔTm [1] read?
Answer: 1 to 13 °C

Question: And the Ratio [2]?
Answer: 100 to 300

Question: For `CCCCCCCCNCc1ccc(CNC(=O)c2csc3nc[nH]c(=O)c23)cc1`, which MIC50 [3] is on record?
Answer: 78 µM (≈ 33.3 µg/mL)

Question: And the MIC90 [3]?
Answer: > 100 µM

Question: What about the MIC50 (Acinetobacter baumannii) of the same compound?
Answer: 62 µM (≈ 26.4 µg/mL)

Question: What about the MIC90 (Acinetobacter baumannii) of the same compound?
Answer: 95 µM (≈ 40.5 µg/mL)

Question: What about the MIC50 (Klebsiella pneumoniae [4]) of the same compound?
Answer: inactive

Question: What about the MIC90 (Klebsiella pneumoniae [4]) of the same compound?
Answer: inactive

Question: And the MBC [5]?
Answer: > 100 µM

Question: And the MIC50 (Enterococcus faecalis)?
Answer: inactive

Question: And the MIC90 (Enterococcus faecalis)?
Answer: inactive

Question: What about the MBC (Staphylococcus aureus [6]) of the same compound?
Answer: 54 µM (≈ 23 µg/mL)

Question: What about the MIC50 (Pseudomonas aeruginosa) of the same compound?
Answer: inactive

Question: What about the MIC90 (Pseudomonas aeruginosa) of the same compound?
Answer: inactive

Question: And the MBC99.9 (Klebsiella pneumoniae [7])?
Answer: inactive

Question: What about the MIC50 (Staphylococcus aureus [8]) of the same compound?
Answer: 31 µM (≈ 13.2 µg/mL)

Question: What about the MIC90 (Staphylococcus aureus [8]) of the same compound?
Answer: 36 µM (≈ 15.4 µg/mL)

Question: And the Activity (Erythrocyte)?
Answer: Non-Toxic

Question: And the inhibition [9]?
Answer: Dose-dependent effect

Question: And the MBC [10]?
Answer: > 100 µM

Question: And the MBC99.9 (Escherichia coli)?
Answer: inactive
